{"data": "Results gathered from unrelated publications", "CDK1 with cyclin B": "Cyclin-dependent kinase 1, with cyclin B (CDK1, Homo sapiens, UniProt P06493)", "CDK1 with cyclin A": "Cyclin-dependent kinase 1, with cyclin A (CDK1, Homo sapiens, UniProt P06493)", "CDK1": "Cyclin-dependent kinase 1 (CDK1, Homo sapiens, UniProt P06493)", "CDK1 with cyclin B1": "Cyclin-dependent kinase 1, with cyclin B1 (CDK1, Homo sapiens, UniProt P06493)", "note": "Protocols differ between the studies behind these lines."}
{"SMILES": "O=C1Nc2ccc(Cl)cc2C1=Cc1cc(Cl)c(O)c(Cl)c1", "target": "CDK1 with cyclin B", "test": "cell-free assay", "conditions": "0.5 µM", "endpoint": "remaining signal", "value": "96.3%"}
{"SMILES": "O=C(Nc1cnn(-c2csc(C(=O)NC3COC3)c2)c1)Nc1c(F)cccc1Cl", "target": "CDK1 with cyclin A", "test": "enzyme activity, inhibitor", "conditions": "5 µM", "endpoint": "remaining activity", "value": "86.3%"}
{"SMILES": "CNCc1ccc(-c2cc(-c3nc(-c4ccc(S(=O)(=O)C(C)C)cc4)cnc3N)on2)cc1", "target": "CDK1 with cyclin B", "test": "enzyme activity, inhibitor", "conditions": "0.4 µM", "endpoint": "inhibition", "value": "0%"}
{"SMILES": "CCOc1cc(-c2nncn2C)ccc1Nc1ncc2cc(C)nc(NCC(C)(C)C)c2n1", "target": "CDK1 with cyclin B", "test": "enzyme activity, inhibitor, FRET", "conditions": "1 µM", "endpoint": "inhibition", "value": "30%"}
{"SMILES": "O=Nc1c(-c2c(O)[nH]c3ccccc23)[nH]c2ccccc12", "target": "CDK1 with cyclin A", "test": "cell-free assay", "conditions": "0.5 µM", "endpoint": "remaining signal", "value": "88.4%"}
{"SMILES": "COc1cccc2c(NCc3ccccc3)nc(-n3c(N)nc4ccccc43)nc12", "target": "CDK1", "test": "target engagement in cells, inhibitor, chemoproteomics", "conditions": "20 mM", "endpoint": "inhibition", "value": "-2.6%"}
{"SMILES": "CC(C)(C)c1nc(-c2cccc(NS(=O)(=O)c3c(F)cccc3F)c2F)c(-c2ccnc(N)n2)s1", "target": "CDK1 with cyclin B1", "test": "enzyme activity, inhibitor, radiometric", "conditions": "1 µM", "endpoint": "remaining activity", "value": "89%"}
{"SMILES": "O=C1NC(=O)c2cc(Nc3ccc(F)cc3)c(Nc3ccc(F)cc3)cc21", "target": "CDK1 with cyclin A", "test": "cell-free assay", "conditions": "0.5 µM", "endpoint": "remaining signal", "value": "96.1%"}
{"SMILES": "CC(C)c1ccc(NC(=O)c2cccs2)c(-c2nc3ccccc3[nH]c2=O)c1", "target": "CDK1 with cyclin B", "test": "enzyme activity, inhibitor", "conditions": "1 µM", "endpoint": "activity vs control", "value": "107%"}
{"SMILES": "Nc1nc(Nc2ccc(S(N)(=O)=O)cc2)sc1C(=O)c1ccccc1[N+](=O)[O-]", "target": "CDK1", "test": "enzyme activity, inhibitor", "conditions": "0.1 µM", "endpoint": "inhibition", "value": "90 to 93%"}
{"SMILES": "Cc1ccc(C(=O)NCc2ccsc2)cc1C#Cc1cn(C(C)C)c2ncnc(N)c12", "target": "CDK1 with cyclin B", "test": "enzyme activity, inhibitor", "conditions": "1 µM", "endpoint": "activity vs control", "value": "100%"}
{"SMILES": "CC/C(=N\\NC(=O)NCc1cccc(O)c1)c1ccc(O)c(C)c1O", "target": "CDK1 with cyclin B1", "test": "enzyme activity, inhibitor", "conditions": "0.1 µM", "endpoint": "inhibition", "value": "-14.8%"}
{"SMILES": "CC(C)(O)[C@H]1CC[C@H](Nc2ccc3ncc(-c4cccc(C(F)(F)F)c4)n3n2)CC1", "target": "CDK1 with cyclin A", "test": "enzyme activity, inhibitor", "conditions": "1 µM", "endpoint": "remaining activity", "value": "95.4%"}
{"SMILES": "N#CCCc1ccc2c(c1)-c1[nH]c3ccc([N+](=O)[O-])cc3c1CC(=O)N2", "target": "CDK1 with cyclin B", "test": "cell-free assay", "conditions": "0.5 µM", "endpoint": "remaining signal", "value": "9.89%"}
{"SMILES": "Cc1ccc(Nc2nccc(N(C)c3ccc4c(C)n(C)nc4c3)n2)cc1S(N)(=O)=O", "target": "CDK1 with cyclin B", "test": "enzyme activity, inhibitor", "conditions": "0.3 µM", "endpoint": "inhibition", "value": "14%"}
{"SMILES": "Cc1sc(C(=O)NC2COC2)cc1-n1cc(NC(=O)Nc2c(F)cccc2Cl)cn1", "target": "Cyclin-dependent kinase 1, with cyclin E (CDK1, Homo sapiens, UniProt P06493)", "test": "enzyme activity, inhibitor", "conditions": "10 µM", "endpoint": "remaining activity", "value": "100%"}
{"SMILES": "CC(C)n1cnc2c(Nc3cccc(Cl)c3)nc(NCCO)nc21", "target": "CDK1 with cyclin B", "test": "cell-free assay", "conditions": "0.5 µM", "endpoint": "remaining signal", "value": "46.6%"}
{"SMILES": "O=C(Nc1cnn(-c2csc(C(=O)NC3COC3)c2)c1)Nc1ccccc1Cl", "target": "CDK1 with cyclin A", "test": "enzyme activity, inhibitor", "conditions": "5 µM", "endpoint": "remaining activity", "value": "95.5%"}
{"SMILES": "CSc1nc(C)c(-c2ccnc(Nc3ccc(N4CCOCC4)cc3)c2)[nH]1", "target": "CDK1", "test": "enzyme activity, inhibitor", "conditions": "10 µM", "endpoint": "inhibition", "value": "62%"}
{"SMILES": "CCN(CC)CCNC(=O)c1c(C)[nH]c(/C=C2\\C(=O)Nc3ccc(F)cc32)c1C", "target": "CDK1 with cyclin B", "test": "enzyme activity, inhibitor", "conditions": "10 µM", "endpoint": "inhibition", "value": "10%"}
{"SMILES": "CC(C)(C)c1nc2c(s1)c1nc(N)ncc1c1ccc(NS(=O)(=O)c3c(F)cccc3F)c(F)c12", "target": "CDK1 with cyclin B1", "test": "enzyme activity, inhibitor, radiometric", "conditions": "1 µM", "endpoint": "remaining activity", "value": "89%"}
{"SMILES": "Nc1nc(Nc2ccc(S(N)(=O)=O)cc2)nn1C(=O)c1c(F)cccc1F", "target": "CDK1 with cyclin A", "test": "cell-free assay", "conditions": "0.5 µM", "endpoint": "remaining signal", "value": "10.3%"}
